TAAR1 antagonist: human TAAR1 antagonism; 360,000 compounds, 1.5% hits; inhibition, % at 3 µM; CHO RD-HGA16 TAAR1, Fluo-8 calcium fluorescence, antagonist; Q96RJ0;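 active means inhibition above a per-plate cutoff, the mean inhibition of test compounds on that plate plus 3 SD, cut at about 49% in these data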;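 further: 0% = DMSO plus EC80 beta-PEA response and 100% = DMSO alone without agonist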
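Test system: hTAAR1-expressing CHO RD-HGA16 cells, Gα16-coupled; Probe or stimulus: EC80 β-phenethylamine stimulus; Compound dosing: single nominal final test compound concentration of 3 µM; Timing: 140 s kinetic read after compound, 140 s after agonist; Signal: Fluo-8 calcium-sensitive fluorescence; Measure: % inhibition of agonist calcium response; Controls: DMSO and EC80 PEA controls.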
DAGLB inhibitor: blocks human DAGLB lipase activity. 340,000 compounds, 0.059% hits. AID 504411. Q8NCG7. inhibition, % at 5.17 µM. HEK293T DAGLB membrane lysate, EnzChek fluorogenic substrate; in the data active means inhibition above about 34%;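 further: 0% = enzyme with vehicle and 100% = wells lacking enzyme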
GPR7 antagonist: blocks human GPR7 receptor signaling; AID 1861; inhibition, % at 4.4 µM; P48145; GPR7-expressing cells, fluorescence antagonist assay; 290,000 compounds, 1.1% hits; in the data active means inhibition above about 16%, passing the limit was not always enough;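 further: cells stimulated with the agonist NPW; 0% = agonist with vehicle and 100% = vehicle without agonist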
Target sequence (P48145 whole entry, looked up): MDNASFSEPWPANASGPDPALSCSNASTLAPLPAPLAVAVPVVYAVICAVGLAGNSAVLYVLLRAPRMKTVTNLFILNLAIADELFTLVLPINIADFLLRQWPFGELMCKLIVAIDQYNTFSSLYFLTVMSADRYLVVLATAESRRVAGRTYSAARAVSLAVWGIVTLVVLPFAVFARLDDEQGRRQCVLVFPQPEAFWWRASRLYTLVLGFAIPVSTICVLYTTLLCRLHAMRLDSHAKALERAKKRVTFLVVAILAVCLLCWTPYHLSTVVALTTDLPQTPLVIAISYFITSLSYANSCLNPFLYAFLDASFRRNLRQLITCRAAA
TAAR1 agonist: human TAAR1 agonism; Q96RJ0; CHO RD-HGA16 TAAR1, Fluo-8 calcium fluorescence; vehicle wells 0%, saturating PEA agonist 100%; activation, % at 3 µM; 360,000 compounds, 0.99% hits;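 active means activation above the mean activation of all test compounds in the run plus 3 SD, cut at about 38% in these data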
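Benchmarks: low control DMSO, high control PEA (EC100); System: CHO RD-HGA16 cells carrying human TAAR1 plus Gα16; Detection: Fluo-8 fluorescence, 5 s baseline then 140 s kinetic read; Schedule: 17-24 h plating, Fluo-8 75 min 37 °C, 30 min RT; Read-out basis: % activation from peak over basal fluorescence ratio, DMSO-to-PEA scaled.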
MPTP inh: blocks calcium-induced mitochondrial swelling; isolated mouse mitochondria, Ca2+ swelling absorbance, 30 min; inhibition, % at 10 µM; 360,000 compounds, 1.4% hits;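 active means inhibition of 50% or more, scaled per plate between neutral and stimulator controls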;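 further: 0% = DMSO wells given calcium and 100% = 1 mM EGTA wells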
MPTP counter: Rhodamine 123 counter-screen of mitochondrial pore hits; shares compounds with MPTP inh; 5,000 compounds, 78% hits; isolated mitochondria, membrane potential, Rhodamine 123 fluorescence; inhibition, % at 10 µM; in the data active means inhibition above about 22%;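 further: 0% = DMSO vehicle and 100% = positive control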
MPTP abs DR: MPTP inhibition, dose response swelling confirmation; isolated mitochondria swelling, absorbance; IC50, µM; shares compounds with MPTP inh; 780 compounds, 58% hits; AID 651561; in the data active means IC50 below about 20 µM
MPTP counter DR: MPTP inhibitor counter-screen activity, dose response; shares compounds with MPTP inh; isolated mitochondria counterscreen, fluorescence read-out; IC50, µM; 780 compounds, 49% hits; AID 651564; in the data active means IC50 below about 80 µM
* marks the source's active call; other numbers are inactive results; i = inactive; x = no result shown. Sampled rows, rich in hits. Any-hit rate of the full collection: about 4%.

SMILES	TAAR1 antagonist	DAGLB inhibitor	GPR7 antagonist	TAAR1 agonist	MPTP inh	MPTP counter	others
COc1ccc(NC(=O)c2c(Nc3ccccc3)sc(C(=O)c3ccc(F)cc3)c2N)cc1	34	2	0	10	92*	83*
CCN1CCN(c2ncc(C(=O)Nc3c(F)cc(F)cc3Br)c3ccccc23)CC1	3	-1	4	15	70*	-6	MPTP abs DR=7.9*;MPTP counter DR=>80
O=C(CSc1ccc(Cl)cc1)N1CCC(c2nc3ccccc3s2)CC1	36	-5	0	9	4	x
CC(C(=O)Nc1cccc(Br)c1)c1ccc([N+](=O)[O-])cc1 (stereo unspecified)	7	-2	11	17	58*	78*
COc1ccc(S(=O)(=O)O/N=C2\CCSc3ccc(C)cc32)cc1	16	-2	-4	4	59*	37*
CCC1(C)Cc2c(sc(NC(=S)NC(=O)c3ccccc3)c2C#N)CO1 (stereo unspecified)	-12	0	-4	2	83*	5	MPTP abs DR=i;MPTP counter DR=4.5*
CC(C)(C)c1ccc(OCC(=O)Nc2ccncc2)c(Br)c1	34	-3	5	8	108*	88*
CCC(Oc1ccccc1)C(=O)Nc1nnc(S(=O)(=O)N2CCCC2)s1 (stereo unspecified)	-1	5	3	4	85*	20*
Cc1c(C(=O)NCc2ccc3c(c2)OCCO3)sc(=O)n1Cc1cccc(C(F)(F)F)c1	5	x	x	3	-1	x
Clc1cc(Cl)cc(CN2CCN(c3ncc(Cc4ccccc4)cn3)CC2)c1	-40	x	x	0	x	x
Cc1sc2ncnc(NCc3cccs3)c2c1C	16	0	-11	16	92*	92*
CCc1c(O)nc2ccccn2c1=O	-8	1	-6	1	-1	x
CC(C)(C)C(=O)NC(=S)NNC(=O)c1ccc(-c2ccccc2)cc1	x	3	103*	x	94*	23*
COc1ccc(-c2csc(NC(=O)C3CCN(c4ncnc5sc(C)c(C)c45)CC3)n2)cc1OC	50*	3	x	2	88*	65*
O=C(O)C1CCN(C(=O)c2ccc3c(c2)OCO3)CC1	9	-2	-4	0	-1	x
C=C(C)[C@@H]1CC=C(CN2CCC(N3CCC(C(=O)N4CCCC4)CC3)CC2)CC1	-20	1	-17	1	83*	47*
CCCCc1ccc(NC(=S)NCCc2ccc(F)cc2)cc1	31	-11	-22	22	82*	105*
CCCCCCc1cc2cc(S(=O)(=O)c3ccc(F)c(Cl)c3)c(=O)oc2cc1O	18	-2	-5	10	79*	86*
N#Cc1c(NC(=S)NC(=O)c2ccccc2)sc2c1CCC2	-4	-3	1	3	58*	37*
O=C(Nc1cccc([N+](=O)[O-])c1)NN1CCCCCC1	12	1	x	9	94*	82*
COc1ccc(NS(=O)(=O)c2ccc(N3CCOCC3)c(NC(=O)c3ccc(F)cc3)c2)cc1	-18	3	-11	3	73*	17	MPTP abs DR=>100;MPTP counter DR=>80
Cc1cn([C@H]2C[C@H](O)[C@@H](CNCc3cccc(OC4CCCC4)c3)O2)c(=O)[nH]c1=O	-8	-3	x	2	-1	x
CCc1nc2ccc(C(=O)N3CCN(S(=O)(=O)CC)CC3)cn2c1N(CC)CCN(C)C	2	x	x	4	1	x
CCCCCCc1cc2cc(C(N)=O)c(=N)oc2cc1O	x	x	-6	x	x	x
O=C(Nc1cc(S(=O)(=O)Nc2ccccc2Cl)ccc1O)c1ccc(F)cc1F	25	6	x	6	59*	68*
CC(=NO)C1CCC2C3CCC4=CC(=NO)CCC4(C)C3C(=O)CC12C (stereo unspecified)	8	0	x	3	0	x
